The source made the active and inactive calls. The calls are words filed in the database; no cut-off is given here.
What was measured:
[1] = tested on: Coxsackievirus B4; test: Antiviral activity against Human coxsackievirus B4 infected VERO cells assessed as inhibition of virus-induced cytopathicity; type: functional, organism-based
Procedure, shortened: (§1)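 Confluent monolayers (feline kidney Crandell, Vero, HEL or HeLa, as named for each virus) were infected with 100 CCID50 of virus and allowed to adsorb for 1 h. Unbound virus was then removed, and cultures were incubated with test compound in serial dilutions (200, 40, 8 … µM). Cytopathicity was scored once untreated infected controls reached complete cytopathic effect.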

[2] = tested on: Punta Toro virus; test: Antiviral activity against Punta Toro virus infected Hela cells assessed as inhibition of virus-induced cytopathicity; type: functional, organism-based
[3] = Antioxidant activity assessed as inhibition of AAPH-induced lipid peroxidation at 1 X 10^-5 M; type: functional
[4] = tested on: Influenza A virus; test: Antiviral activity against Unidentified Influenza A virus (H1N2) infected MDCK cells assessed as inhibition of virus-induced cytopathicity; type: functional, organism-based
[5] = tested on: Human alphaherpesvirus 1; test: Antiviral activity against […] 1 KOS infected in human HEL cells assessed as inhibition of virus-induced cytopathicity; type: functional, organism-based; procedure, shortened: as §1
[6] = tested on: Respiratory syncytial virus; test: Antiviral activity against Respiratory syncytial virus infected human HeLa cells assessed as inhibition of virus-induced cytopathicity; type: functional, organism-based; procedure, shortened: as §1
[7] = biological target: T1, Seed linoleate 13S-lipoxygenase-1 (Glycine max) (UniProt P08170); test: Inhibition of Glycine max (soybean) lipoxygenase using sodium linoleate as substrate at 1 X 10^-4
T1 sequence (whole entry): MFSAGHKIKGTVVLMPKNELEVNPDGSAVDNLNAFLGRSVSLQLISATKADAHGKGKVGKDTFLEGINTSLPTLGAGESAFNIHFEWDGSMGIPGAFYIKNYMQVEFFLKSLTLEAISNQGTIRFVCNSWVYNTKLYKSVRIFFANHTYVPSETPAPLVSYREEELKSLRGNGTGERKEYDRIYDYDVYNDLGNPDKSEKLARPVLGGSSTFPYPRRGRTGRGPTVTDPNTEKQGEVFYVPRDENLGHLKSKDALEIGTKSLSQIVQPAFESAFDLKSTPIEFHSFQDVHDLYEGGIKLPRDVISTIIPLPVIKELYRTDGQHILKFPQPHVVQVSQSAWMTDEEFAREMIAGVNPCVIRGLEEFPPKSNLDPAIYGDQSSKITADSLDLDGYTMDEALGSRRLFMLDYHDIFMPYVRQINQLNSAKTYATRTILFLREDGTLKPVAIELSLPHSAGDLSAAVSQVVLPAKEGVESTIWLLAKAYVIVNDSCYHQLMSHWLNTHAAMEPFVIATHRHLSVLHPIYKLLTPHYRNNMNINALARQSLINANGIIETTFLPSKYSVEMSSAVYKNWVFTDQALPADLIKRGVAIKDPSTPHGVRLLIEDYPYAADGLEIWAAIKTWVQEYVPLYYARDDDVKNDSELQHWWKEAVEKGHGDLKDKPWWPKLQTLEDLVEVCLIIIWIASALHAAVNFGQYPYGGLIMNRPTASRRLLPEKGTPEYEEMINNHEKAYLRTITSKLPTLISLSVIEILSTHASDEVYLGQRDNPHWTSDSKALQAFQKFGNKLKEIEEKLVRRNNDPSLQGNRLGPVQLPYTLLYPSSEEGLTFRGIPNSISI

[8] = tested on: Coxsackievirus B4; test: Antiviral activity against Human coxsackievirus B4 infected human HeLa cells assessed as inhibition of virus-induced cytopathicity; type: functional, organism-based; procedure, shortened: as §1
[9] = tested on: Human alphaherpesvirus 2; test: Antiviral activity against Human herpesvirus 2 strain G infected human HEL cells assessed as inhibition of virus-induced cytopathicity; type: functional, organism-based; procedure, shortened: as §1
[10] = tested on: Mammalian orthoreovirus 1; test: Antiviral activity against Mammalian orthoreovirus 1 infected VERO cells assessed as inhibition of virus-induced cytopathicity; type: functional, organism-based; procedure, shortened: as §1
[11] = tested on: Radical scavenging activity; test: Antioxidant activity assessed as DPPH radical scavenging activity at 1 X 10^-4 M after 20 min; type: functional
Procedure, shortened: (§2)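 Test compound was mixed with DPPH (0.05 and 0.1 mM) in ethanol. Absorbance at 517 nm was read after 20 and 60 min and compared with the NDGA standard, with ethanol as control. Each experiment was run at least in triplicate, and the SD of absorbance was <10% of the mean.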

[12] = tested on: Radical scavenging activity; test: Antioxidant activity assessed as DPPH radical scavenging activity at 5 X 10^-5 M after 60 min; type: functional; procedure, shortened: as §2
[13] = tested on: Human respirovirus 3; test: Antiviral activity against Human parainfluenza virus 3 infected Vero cells assessed as inhibition of virus-induced cytopathicity; type: functional, organism-based; procedure, shortened: as §1
[14] = tested on: Radical scavenging activity; test: Antioxidant activity assessed as DPPH radical scavenging activity at 1 X 10^-4 M after 60 min; type: functional; procedure, shortened: as §2
[15] = tested on: Sindbis virus; test: Antiviral activity against Sindbis virus infected Hela cells assessed as inhibition of virus-induced cytopathicity; type: functional, organism-based
[16] = tested on: Feline coronavirus; test: Antiviral activity against Feline coronavirus infected feline kidney crandell cells assessed as inhibition of virus-induced cytopathicity; type: functional, organism-based; procedure, shortened: as §1
[17] = tested on: Radical scavenging activity; test: Antioxidant activity assessed as DPPH radical scavenging activity at 5 X 10^-5 M after 20 min; type: functional; procedure, shortened: as §2
[18] = tested on: Vesicular stomatitis virus; test: Antiviral activity against Vesicular stomatitis virus infected HEL cells assessed as inhibition of virus-induced cytopathicity; type: functional, organism-based
[19] = Antioxidant activity assessed as inhibition of AAPH-induced lipid peroxidation at 1 X 10^-4 M; type: functional
[20] = tested on: Vaccinia virus; test: Antiviral activity against Vaccinia virus infected human HEL cells assessed as inhibition of virus-induced cytopathicity; type: functional, organism-based; settings: Orthopoxvirus vaccinia
[21] = tested on: Vesicular stomatitis virus; test: Antiviral activity against Vesicular stomatitis virus infected Hela cells assessed as inhibition of virus-induced cytopathicity; type: functional, organism-based

| SMILES | Activity [1] | Activity [2] | Activity [4] | Activity ([4]; H1N1) | Activity [5] | Activity [6] | Activity [8] | Activity [9] | Activity [10] | inhibition [11] | inhibition [12] [%] | Activity [13] | inhibition [14] | Activity [15] | Activity [16] | inhibition [17] | Activity [18] | inhibition [19] [%] | Activity [20] | Activity [21] | also measured |
| --- | --- | --- | --- | --- | --- | --- | --- | --- | --- | --- | --- | --- | --- | --- | --- | --- | --- | --- | --- | --- | --- |
| CC(C(=O)N1CCCCC1)c1cccc(C(OC(=O)N2CCCCC2)c2ccccc2)c1 (centres undefined) | inactive | inactive | inactive | inactive | inactive | inactive | inactive | inactive | inactive | 1.7% | 10 | inactive | 4.3% | inactive | inactive | 8.6% | inactive | 97.4 | inactive | inactive | inhibition [3]: 25.5%; inhibition [7]: inactive |
| CONC(=O)OC(c1ccccc1)c1cccc(C(C)C(=O)NOC)c1 (centres undefined) | inactive | inactive | inactive | inactive | inactive | inactive | inactive | inactive | inactive | 1.8% | 4.1 | inactive | 3.2% | inactive | inactive | inactive | inactive | 61 | inactive | inactive | inhibition [3]: 2.5%; inhibition [7]: 26.9% |
| CC(C(=O)NCCc1ccccc1)c1cccc(C(OC(=O)NCCc2ccccc2)c2ccccc2)c1 (centres undefined) | inactive | inactive | inactive | inactive | inactive | inactive | inactive | inactive | inactive | inactive | 8.5 | inactive | 2.2% | inactive | inactive | 3.6% | inactive | 99 | inactive | inactive | inhibition [3]: 22.5%; inhibition [7]: 18.9% |
| CC(C(=O)NC1CCCCC1)c1cccc(C(OC(=O)NC2CCCCC2)c2ccccc2)c1 (centres undefined) | inactive | inactive | inactive | inactive | inactive | inactive | inactive | inactive | inactive | inactive | 3.1 | inactive | inactive | inactive | inactive | 2% | inactive | 96.1 | inactive | inactive | inhibition [3]: 5.4%; inhibition [7]: 22.7% |
| CC(C(=O)N1CCCC1)c1cccc(C(OC(=O)N2CCCC2)c2ccccc2)c1 (centres undefined) | inactive | inactive | inactive | inactive | inactive | inactive | inactive | inactive | inactive | 2.6% | 6.5 | inactive | 2.7% | inactive | inactive | 5.7% | inactive | 77.2 | inactive | inactive | inhibition [3]: 16.4%; inhibition [7]: 12.7% |
| CC(C(=O)NOCc1ccccc1)c1cccc(C(OC(=O)NOCc2ccccc2)c2ccccc2)c1 (centres undefined) | inactive | inactive | inactive | inactive | inactive | inactive | inactive | inactive | inactive | inactive | 5.6 | inactive | inactive | inactive | inactive | 3.4% | inactive | 99.3 | inactive | inactive | inhibition [3]: 49.2%; inhibition [7]: 40.8% |
| Cc1c(C)c2c(c(C)c1O)CCC(C)(C(=O)O)O2 (centres undefined) | inactive | inactive | inactive | inactive | inactive | inactive | inactive | inactive | inactive | – | – | inactive | – | inactive | inactive | – | inactive | 63 | inactive | inactive | – |
| O=C(O)/C=C/c1ccc(O)c(O)c1 | inactive | inactive | inactive | inactive | inactive | inactive | inactive | inactive | inactive | – | – | inactive | – | inactive | inactive | – | inactive | – | inactive | inactive | – |
| CC(Cc1ccc(O)c(O)c1)C(C)Cc1ccc(O)c(O)c1 (centres undefined) | inactive | inactive | inactive | inactive | inactive | inactive | inactive | inactive | inactive | 93% | 83 | inactive | 97% | inactive | inactive | 81% | inactive | – | inactive | inactive | – |
| CCONC(=O)OC(c1ccccc1)c1cccc(C(C)C(=O)NOCC)c1 (centres undefined) | inactive | inactive | inactive | inactive | inactive | inactive | inactive | inactive | inactive | 2.3% | 3.7 | inactive | 1.1% | inactive | inactive | 2.5% | inactive | 54.5 | inactive | inactive | inhibition [3]: inactive; inhibition [7]: 22.3% |

From ChEMBL document CHEMBL3045051 (Med Chem Res, 2011)
